From PubChem BioAssay
RTF Ca sens inh – cardiac RTF calcium desensitization; P19429+P45379; IANBD-labeled cardiac RTF, Ca2+ fluorescence; inhibition, % at 7.15 µM; 340,000 compounds, 0.12% hits;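 active = inhibition above the mean inhibition of all tested compounds plus 3 SD, cut at about 17% in these data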;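 note: assay run at fixed EC70 calcium of 1.6 mM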
UCH37 inh – human UCH37 deubiquitinating enzyme inhibition | purified proteasome/UCH37, Ub-AMC cleavage fluorescence | inhibition, % (no concentration beside the values) | 330,000 compounds, 0.33% hits | AID 588478;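 active = mean inhibition over replicate wells above about 20%, limit read from the data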;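 note: 0% = compound-free wells with enzyme and 100% = wells lacking proteasome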
Target sequence (Q9Y5K5 whole entry, looked up): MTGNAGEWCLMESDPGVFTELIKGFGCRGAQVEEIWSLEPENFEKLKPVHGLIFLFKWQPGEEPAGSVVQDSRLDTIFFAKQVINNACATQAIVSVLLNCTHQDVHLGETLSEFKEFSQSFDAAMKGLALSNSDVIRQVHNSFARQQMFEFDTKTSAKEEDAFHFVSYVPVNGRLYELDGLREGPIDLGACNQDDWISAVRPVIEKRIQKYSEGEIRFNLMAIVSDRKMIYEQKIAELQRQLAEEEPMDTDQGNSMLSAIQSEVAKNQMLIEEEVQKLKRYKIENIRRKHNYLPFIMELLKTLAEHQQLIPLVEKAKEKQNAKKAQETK
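Material: Human UCH37 enzyme supplied as purified proteasome complex | Schedule: 30 min preincubation with enzyme, 25 min cleavage at room temperature | Detection: AMC fluorescence 355/460 nm | Measure: % inhibition of Ub-AMC cleavage fluorescence | Controls: Wells without proteasome as full block, compound-free enzyme plus substrate as uninhibited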
Efflux pump mplx – blocks antifungal efflux pumps in multiplex yeast assay; S. cerevisiae Candida pump triplex, Nile Red efflux; inhibition, % at 10 µM; 330,000 compounds, 0.44% hits;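 active = plate passing quality check with inhibition over a set limit, or well fluorescence over plate mean plus 4 SD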;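 note: Nile Red retained in pooled yeast measured as flow cytometry median fluorescence; 0% = buffer negative control and 100% = Enniatin B positive control; higher means more Nile Red kept so more efflux inhibition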
Mot1-301 SUMO – inhibitors of SUMOylation pathway: yeast Mot1-301 growth rescue | S. cerevisiae Mot1-301 growth rescue, ATP luminescence, 38.5C; percent above DMSO median, 100 means doubled | growth rescue, % at 18.8 µM | 320,000 compounds, 1% hits;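 active = every valid replicate shows activation above 250% relative to neutral control wells; inactive = the rest, any valid replicate at or below 250%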;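 note: OY570 slx delta 5 strain wells were the positive control but not used for scaling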
cardiac RTF act – increases calcium sensitivity of human cardiac regulated thin filaments. P19429+P45379. IANBD-labeled TnC RTF fluorescence at EC20 calcium; 0% EC20 calcium, 100% full calcium. activation, % at 7.2 µM. 340,000 compounds, 0.24% hits. AID 493008;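 active = activation above the mean over all tested compounds plus 3 SD, cut at about 30% in these data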;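 note: rise in fluorescence read as greater calcium sensitivity of cardiac thin filaments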
ARNT TACC3 PPI – disrupts binding between human ARNT and TACC3. Q9Y6A5. inhibition, % at 9.99 µM. AlphaScreen His-ARNT PAS-B/GST-TACC3 binding, luminescence; TACC3 fragment carries E629A point mutation. 390,000 compounds, 0.66% hits;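 active = mean inhibition of replicates at least 50% and at least half of replicates each reaching 50%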;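 note: 0% = complete ARNT plus TACC3 wells and 100% = ARNT alone without TACC3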
RTF inh confirm – cardiac RTF calcium sensitivity inhibition, confirmation; shares compounds with RTF Ca sens inh; reconstituted cardiac thin filaments, calcium sensitivity fluorescence; AID 504635; inhibition, % at 7.15 µM; 360 compounds, 8% hits; in the data active = inhibition above about 18%
* hit, by the source's call; · = not tested or not shown. Sampled rows, rich in hits. Any-hit rate of the full collection: about 2.1%.

SMILES	RTF Ca sens inh	UCH37 inh	Efflux pump mplx	Mot1-301 SUMO	cardiac RTF act	ARNT TACC3 PPI	RTF inh confirm
COCCCNC1=C(Cl)C(=O)c2ccccc2C1=O	-4	13	0	12	-2	8	·
O=C(O)c1ccc(CNC(=O)c2ccccc2NC(=O)c2cccc([N+](=O)[O-])c2)cc1	18*	4	0	-9	2	-6	-4
COc1ccccc1NC(=S)N(Cc1ccccn1)Cc1ccccc1Cl	17*	0	0	-16	-1	-1	2
O=C(O)c1ccccc1N=Nc1ccc(O)cc1	18*	5	0	-3	1	-3	-6
COc1ccc(O)c(C=NNS(=O)(=O)c2ccc(C)cc2)c1	·	4	·	·	·	·	·
COc1ccc(CCC(=NO)C2(O)CCCCC2)cc1	·	6	·	·	·	·	·
Nc1nnc(SCC(=O)N2CCN(c3ccccc3)CC2)n1-c1ccccc1	18*	1	0	38	-6	22	-2
COc1cc(C(=O)N2CCN(C(=O)C3CC3)CC2)cc(OC)c1OC	20*	0	0	37	1	1	-4
CCOc1ccc(CN(C)C(=O)c2cccnc2OCC)cc1OC	18*	2	0	-9	-3	4	0
O=C(N/N=C/c1ccc(Br)s1)c1cccc([N+](=O)[O-])c1	18*	·	0	-2	2	1	-1
O=C1CC(=O)N2N=C(c3ccc([N+](=O)[O-])cc3)SC2=N1	19*	4	0	-3	-1	9	-3
CC(=O)N1N=C(c2ccc3ccccc3c2)OC1(C)C	7	-112	0	7	-6	-2	·
CCOC(=O)C1=C(COC(=O)c2ccc(Cl)cc2[N+](=O)[O-])NC(=O)NC1C (centres undefined)	-7	0	0	9	-7	1	·
CCC(CC)c1nc(C(N)=O)c2[nH]c(=O)n(-c3ccc(OC)c(OC)c3)c2n1	-3	8	0	70	-3	-1	·
COc1cccc2c1NC(C(=O)O)C1CC=CC21 (centres undefined)	19*	0	0	-18	-36	-12	15
COc1ccccc1NC(=O)c1ccc(N2CC3CC(C2)c2cccc(=O)n2C3)c(NC(=O)c2ccncc2)c1 (centres undefined)	2	1	0	-6	-4	-3	·
Cc1ccc(-n2c(SCC(=O)O)nc3sc4c(c3c2=O)CCCC4)cc1	17*	4	0	-10	-1	-5	-4
COCCn1nnnc1C(c1cc2ccc(C)cc2[nH]c1=O)N(Cc1ccco1)Cc1cccs1 (centres undefined)	17*	-2	0	-16	6	6	-5
Cc1nn(-c2ccccc2Cl)c(Cl)c1/C=N/Nc1cccc(C(=O)O)c1	-2	·	0	-16	3	1	·
CC[C@@H](C(=O)[C@@H](C)[C@@H](O)[C@H](C)[C@@H]1O[C@@H]([C@@H](CC)C(=O)O)CC[C@@H]1C)[C@H]1O[C@]2(C=C[C@@H](O)[C@]3(CC[C@@](C)([C@H]4CC[C@](O)(CC)[C@H](C)O4)O3)O2)[C@H](C)C[C@@H]1C	20*	·	·	·	2	-6	-2
COc1c(Br)cc(Br)cc1C=NNC(=O)c1cccnc1	·	7	·	·	·	·	·
CC(=NNc1nc(C(C)(C)C)cs1)c1ccc(O)cc1	·	3	·	·	·	·	·
Cc1cc(O)c(C=NNc2ccccc2)c(=O)o1	·	6	·	·	·	·	·
O=C(Nc1ccccc1OC(F)F)c1ccc(-n2cncn2)c([N+](=O)[O-])c1	87*	0	0	0	5	-3	-5
Cc1ccc(S(=O)(=O)NN=Cc2ccccc2O)cc1[N+](=O)[O-]	·	4	·	·	·	·	·
SMILES	RTF Ca sens inh	UCH37 inh	Efflux pump mplx	Mot1-301 SUMO	cardiac RTF act	ARNT TACC3 PPI	RTF inh confirm
COc1ccccc1C=NNC(=O)c1cccc(NC(=O)c2ccccc2Cl)c1	·	4	·	·	·	·	·
COc1ccc(OC)c(C2=Nn3c(nnc3-c3ccco3)SC2)c1	1	6	0	5	-1	2	·
COc1ccc(O[C@H]2C=C[C@@H](c3ccccc3)O[C@@H]2CON=CC[C@@H]2C=C[C@H](OC(C)=O)[C@@H](COC(C)=O)O2)cc1	·	1	·	·	·	·	·
Nc1nc(O)c(N=Nc2ccc(S(N)(=O)=O)cc2)c(=O)[nH]1	·	6	0	-6	·	·	·
O=c1[nH]nc(CNc2cccc(C(F)(F)F)c2)c2ccccc12	-14	3	0	-15	-3	1	·
CCN(CC)CCNC(=O)c1ccc(Sc2ccc(C)cc2)c(NC(C)=O)c1	18*	1	0	-6	-1	-2	-5
COc1cc(/C=C2\SC(=Nc3ccccc3)N(CCc3c[nH]c4ccccc34)C2=O)ccc1OC(C)C(=O)O (centres undefined)	35*	6	0	-10	-20	9	4
O=c1cc(N2CCc3ccccc32)[nH]c(=O)n1-c1ccccc1Cl	17*	1	0	113	-2	-9	-3
CCc1ccc(NC(=O)CN(N=Nc2nonc2C)c2nonc2C)cc1	26*	-1	0	14	0	7	-4
Cc1nn(-c2cccc(C(F)(F)F)c2)c(Cl)c1/C=N/Nc1cccc(C(=O)O)c1	21*	·	0	18	4	-2	-1
O=C(C1CC1)N1CCc2cc(Br)cc(S(=O)(=O)NCc3ccco3)c21	17*	-1	1	-14	-5	9	-4
O=S(=O)(c1ccc2nnn(O)c2c1)N1CCOCC1	1	2	0	-11	2	-5	·
Cc1ccc(S(=O)(=O)C2(C(=O)NCc3ccccc3Cl)CC2)cc1	0	-3	0	-5	-5	-3	·
COc1cccc(C=Nn2c(SC)nnc2-c2ccccc2)c1O	·	3	·	·	·	·	·
CC(=NNC(=O)c1cc(-c2ccc(C)s2)[nH]n1)c1ccncc1	·	2	·	·	·	·	·
O=C(NN=Cc1ccccn1)c1ccc([N+](=O)[O-])cc1	·	3	·	·	·	·	·
CC1(C)CC(NCCN2CCN(C3=CC(=C(C#N)C#N)CC(C)(C)C3)CC2)=CC(=C(C#N)C#N)C1	-8	5	0	-16	9	-8	·
CCOc1ccc(N(CC(=O)Nc2cc(OC)cc(OC)c2)S(=O)(=O)c2c(C)[nH]c(=O)[nH]c2=O)cc1	-3	2	0	24	-2	4	·
S=c1[nH]nc(-c2cccnc2)n1N=Cc1ccco1	·	2	·	·	·	·	·
CCCOC(=O)c1ccc(NC(=O)c2c(Cl)ccc(Cl)c2OC)cc1	21*	2	0	12	-6	-8	-2
C/C(=N\NC(=S)NCc1ccccc1)c1ccc(C)o1	21*	·	0	0	-4	8	-2
O=C1C=CC2=C3c4cc(O)c(O)cc4CC3(O)COC2=C1O (centres undefined)	37*	·	·	·	-29	27	34*
Cc1nn(CC(=O)NCCc2cccs2)c(=O)c2nn(-c3ccccc3)c(C)c12	-1	3	0	-15	-1	15	·
NCCCCCc1nnc(SCC(=O)Nc2cccc(Cl)c2)o1	-5	3	0	-4	4	·	·
Cc1ccc(-c2nnc(NCc3ccccc3)c3ccccc23)cc1	6	6	0	4	-1	-1	·
